Measured values collected from several papers.
Lines come from different studies, so protocols differ.
Target: Beta-adrenergic receptor kinase 1 (GRK2, Homo sapiens, UniProt P25098)
Concentration: 1 µM
Residues used in one study (P25098 1-689): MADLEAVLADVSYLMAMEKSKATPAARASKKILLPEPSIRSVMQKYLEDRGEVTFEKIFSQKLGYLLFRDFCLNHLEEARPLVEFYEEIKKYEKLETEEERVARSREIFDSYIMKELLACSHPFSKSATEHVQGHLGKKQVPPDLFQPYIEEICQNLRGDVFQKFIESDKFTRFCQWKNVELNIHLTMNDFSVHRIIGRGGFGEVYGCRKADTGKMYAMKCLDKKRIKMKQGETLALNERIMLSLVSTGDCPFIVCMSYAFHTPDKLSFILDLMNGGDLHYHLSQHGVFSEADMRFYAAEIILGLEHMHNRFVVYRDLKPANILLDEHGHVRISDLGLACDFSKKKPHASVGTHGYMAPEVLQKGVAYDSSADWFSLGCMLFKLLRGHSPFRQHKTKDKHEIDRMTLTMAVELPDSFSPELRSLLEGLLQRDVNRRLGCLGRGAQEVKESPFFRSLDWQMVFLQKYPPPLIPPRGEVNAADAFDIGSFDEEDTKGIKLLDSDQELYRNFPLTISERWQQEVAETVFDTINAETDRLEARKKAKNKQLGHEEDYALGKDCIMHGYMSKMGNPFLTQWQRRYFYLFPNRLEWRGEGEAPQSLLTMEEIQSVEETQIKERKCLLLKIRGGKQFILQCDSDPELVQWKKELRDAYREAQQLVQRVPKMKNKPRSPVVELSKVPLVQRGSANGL

N[C@@H]1CCN(c2nccc(-c3cnn4ncccc34)n2)C1 — remaining binding (binding): 82%
CO[C@H]1CC[C@H](CNc2ccc(S(=O)(=O)NC(=O)c3ccc(N4CCN(CC5=C(c6ccc(Cl)cc6)CC(C)(C)CC5)CC4)cc3Oc3cnc4[nH]ccc4c3)cc2[N+](=O)[O-])CC1 — remaining binding (cell-free assay, competition with immobilised ligand): 85%
CN(C)c1nccc(-c2cnc3ncccn23)n1 — remaining binding (binding, competition with immobilised ligand): 92%
Nc1ncc2c(n1)-c1c([nH]c3ccc(C#CC4CC4)cc13)CCCC2 — remaining binding (binding, competition with immobilised ligand): 87%
CNC(=O)[C@@H]1CC[C@@H](n2c(-c3ccc4cnccc4c3)nc3ccc(C(=O)NCc4cccc(C(N)=O)c4)cc32)C1 — remaining binding (binding, competition with immobilised ligand): 92%
O=C(Nc1c[nH]nc1C(=O)NC1CCNCC1)c1cc(F)cc(F)c1 — remaining binding (binding, competition with immobilised ligand): 100%
COc1cnc(Nc2cccc(S(N)(=O)=O)c2)nc1N1CCN(c2ccccc2)C(=O)C1 — remaining binding (binding, competition with immobilised ligand): 68%
C[C@H]1CCN(c2nccc(-c3cnn4ncccc34)n2)C1 — remaining binding (binding, competition with immobilised ligand): 50%
C=CC(=O)N1CCC(C(=O)NCC(=O)N2CCN(c3nc(-c4cnc(N)nc4C(F)F)nc(N4CCOCC4)n3)CC2)CC1 — remaining binding (binding, competition with immobilised ligand): 100%
O=C(c1ccc(Nc2ncc(Cl)c(-c3cc4ccccc4s3)n2)cc1)N1CCC(N2CCCC2)CC1 — remaining binding (binding, competition with immobilised ligand): 71%
Cc1nc(Cc2cccc(C(F)(F)F)c2)sc1-c1ccc(C(N)=O)nc1 — remaining binding (cell-free assay, competition with immobilised ligand): 100%
F[C@@H]1CCN(c2nccc(-c3cnn4ncccc34)n2)C1 — remaining binding (binding): 54%
COc1ccc2c(c1)O[C@H](c1ccc(OC)c(OC)c1)C[C@@H]2NC(=O)C1(c2ccc3c(c2)OC(F)(F)O3)CC1 — remaining binding (cell-free assay, competition with immobilised ligand): 84%
O=C(NCCCN1CCOCC1)c1ccc(Nc2nccc(-c3cc4ccccc4s3)n2)cc1 — remaining binding (binding, competition with immobilised ligand): 65%
Cc1nc(C2CCN(C(=O)c3ccc(OC(F)(F)F)cc3N)CC2)c2ncc(N3CCN(C)CC3)cc2n1 — remaining binding (cell-free assay, competition with immobilised ligand): 92%
CN(CCCC(F)(F)F)c1nccc(-c2cnn3ncccc23)n1 — remaining binding (binding, competition with immobilised ligand): 61%
c1ccc(N2CCN(Cc3nc4ccccc4[nH]3)CC2)nc1 — remaining binding (binding, competition with immobilised ligand): 90%
CN(C)c1nccc(-c2cnn3ncccc23)n1 — remaining binding (binding, competition with immobilised ligand): 74%
Cc1cnc(Nc2ccc(C(=O)N3CCC(N4CCCC4)CC3)cc2)nc1-c1cc2ccccc2s1 — remaining binding (binding, competition with immobilised ligand): 56%
Cc1c(NC(=O)c2cc(C(N)=O)nc3cc(F)ccc23)c(C(F)(F)F)nn1Cc1ccc(C(C)(C)C)cc1 — remaining binding (cell-free assay, competition with immobilised ligand): 100%
